# Test results reported in ChEMBL document CHEMBL4257587 (J Med Chem, 2018).
# Columns and labels:
# [1] = Cmax in C57BL/6 mouse at 45 mg/kg, po via gavage by LC-MS/MS analysis; format: ADME, organism-based; parameters: dose 45 mg/kg, route oral; conditions: in vivo
# [2] = Volume of distribution at steady state in C57BL/6 mouse at 4.5 mg/kg, iv by LC-MS/MS analysis; format: ADME, organism-based; conditions: in vivo, read-out: Vdss
# [3] = AUC in C57BL/6 mouse at 45 mg/kg, po via gavage by LC-MS/MS analysis; format: ADME, organism-based; conditions: in vivo
# [4] = Oral bioavailability in C57BL/6 mouse at 45 mg/kg via gavage by LC-MS/MS analysis; format: ADME, organism-based; conditions: in vivo
# [5] = tested on: Mycobacterium tuberculosis; assay: Antimycobacterial activity against Mycobacterium tuberculosis H37Rv ATCC 25618 after 6 days by resazurin-based assay; format: functional; conditions: H37Rv ATCC 25618, 144 h
# [6] = Intrinsic clearance in human liver microsomes at 0.5 uM preincubated with NADPH and measured up to 30 mins by LC-MS/MS analysis; format: ADME, microsome
# [7] = Intrinsic clearance in mouse liver microsomes at 0.5 uM preincubated with NADPH and measured up to 30 mins by LC-MS/MS analysis; format: ADME, microsome
# [8] = Clearance in C57BL/6 mouse at 4.5 mg/kg, iv by LC-MS/MS analysis; format: ADME, organism-based; conditions: in vivo
# [9] = Half life in C57BL/6 mouse at 4.5 mg/kg, iv by LC-MS/MS analysis; format: ADME, organism-based; conditions: in vivo
# [10] = tested on: HepG2; assay: Cytotoxicity against human HepG2 cells assessed as effect on mitochondrial membrane potential after 48 hrs by TMRM-staining based cell health assay; format: ADME; conditions: HepG2, 48 h
# [11] = tested on: HepG2; assay: Cytotoxicity against human HepG2 cells assessed as effect on membrane permeability after 48 hrs by TOTO-3 iodide-staining based cell health assay; format: ADME; conditions: HepG2, 48 h
# [12] = tested on: HepG2; assay: cells; format: ADME, cell-based; conditions: Homo sapiens, HepG2, 48 h
# [13] = physchem; conditions: buffer, pH 7.4
# [14] = tested on: Mycobacterium tuberculosis; assay: Antimycobacterial activity against Mycobacterium tuberculosis H37Rv ATCC 25618 assessed as reduction in cell viability after 7 days by bacTiter-Glo assay; format: functional; conditions: H37Rv ATCC 25618, 168 h
# [15] = Volume of distribution at steady state in C57BL/6 mouse at 4 mg/kg, iv by LC-MS/MS analysis; format: ADME, organism-based; conditions: in vivo, read-out: Vdss
# Method in brief: (§1)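 Female C57BL/6 mice (18−20 g), single intravenous dose in 5% DMSO/20% Encapsin. Tail-vein whole blood (25 μL) was taken from each mouse (n = 5) at 5, 15 and 30 min and 1, 2, 4 and 8 h postdose, and compound concentration was measured in peripheral whole blood.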
# [16] = tested on: Mycobacterium tuberculosis; assay: Antimycobacterial activity against Mycobacterium tuberculosis clinical isolates after 6 days by resazurin-based assay; format: functional; conditions: 144 h
# [17] = Half life in C57BL/6 mouse at 4 mg/kg, iv by LC-MS/MS analysis; format: ADME, organism-based; conditions: in vivo; method in brief: as §1
# [18] = tested on: Mus musculus; assay: Oral bioavailability in C57BL/6 mouse at 49.2 mg/kg via gavage by LC-MS/MS analysis; format: ADME, organism-based; conditions: in vivo
# [19] = tested on: Mus musculus; assay: AUC in C57BL/6 mouse at 49.2 mg/kg, po via gavage by LC-MS/MS analysis; format: ADME, organism-based; conditions: in vivo
# [20] = Cmax in C57BL/6 mouse at 49.2 mg/kg, po via gavage by LC-MS/MS analysis; format: ADME, organism-based; parameters: dose 49.2 mg/kg, route oral; conditions: in vivo
# [21] = Cytotoxicity against human HepG2 cells after 48 hrs by cellTiter-Glo assay; format: cell-based; conditions: read-out: TC50
# [22] = Half life in C57BL/6 mouse at […], iv by LC-MS/MS analysis; format: ADME, organism-based; conditions: in vivo
# [23] = Oral bioavailability in C57BL/6 mouse at 44 mg/kg via gavage by LC-MS/MS analysis; format: ADME, organism-based; conditions: in vivo
# [24] = AUC in C57BL/6 mouse at 44 mg/kg, po via gavage by LC-MS/MS analysis; format: ADME, organism-based; conditions: in vivo
# [25] = Volume of distribution at steady state in C57BL/6 mouse at […], iv by LC-MS/MS analysis; format: ADME, organism-based; conditions: in vivo, read-out: Vdss
# [26] = tested on: Mycobacterium tuberculosis; assay: Antibacterial activity against Mycobacterium tuberculosis H37Rv infected in C57BL/6 mouse assessed as efficacious dose casing 2 log reduction in colony forming units administered orally once daily for 8 days starting following day after infection and measured at 24 hrs post last dose; format: functional; conditions: po
# Method in brief: (§2)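 Female C57BL/6 mice, 8−10 weeks old, infected intratracheally with 100 000 CFU of H37Rv. Oral dosing once daily for 8 days began 1 day post-infection. Lungs were harvested 24 h after the last dose, homogenised and plated on 7H11 with 10% OADC and 0.4% charcoal for 18 days at 37 °C. Log10 CFU was fitted to a sigmoidal dose-response curve, and ED99 was defined as a 2-log CFU drop versus untreated.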
# [27] = tested on: Mycobacterium tuberculosis; assay: Antibacterial activity against Mycobacterium tuberculosis H37Rv infected in C57BL/6 mouse assessed as reduction in colony forming units administered orally once daily for 8 days starting following day after infection and measured at 24 hrs post last dose relative to untreated control; format: functional; method in brief: as §2
# [28] = Cmax in C57BL/6 mouse at 44 mg/kg, po via gavage by LC-MS/MS analysis; format: ADME, organism-based; parameters: dose 44 mg/kg, route oral; conditions: in vivo
# [29] = tested on: Mus musculus; assay: Toxicity in Mycobacterium tuberculosis H37Rv infected C57BL/6 mouse assessed as drug tolerability at >50 mg/kg, po administered once daily for 8 days starting following day after infection and measured at 24 hrs post last dose; format: organism-based; conditions: in vivo
# [30] = Clearance in C57BL/6 mouse at […], iv by LC-MS/MS analysis; format: ADME, organism-based; conditions: in vivo
# [31] = Clearance in C57BL/6 mouse at 3.6 mg/kg, iv by LC-MS/MS analysis; format: ADME, organism-based; conditions: in vivo; method in brief: as §1
# [32] = Oral bioavailability in C57BL/6 mouse at 18.7 mg/kg via gavage by LC-MS/MS analysis; format: ADME, organism-based; conditions: in vivo
# [33] = Cmax in C57BL/6 mouse at 18.7 mg/kg, po via gavage by LC-MS/MS analysis; format: ADME, organism-based; parameters: dose 18.7 mg/kg, route oral; conditions: in vivo
# [34] = Half life in C57BL/6 mouse at 3.6 mg/kg, iv by LC-MS/MS analysis; format: ADME, organism-based; conditions: in vivo; method in brief: as §1
# [35] = AUC in C57BL/6 mouse at 18.7 mg/kg, po via gavage by LC-MS/MS analysis; format: ADME, organism-based; conditions: in vivo
# [36] = Volume of distribution at steady state in C57BL/6 mouse at 3.6 mg/kg, iv by LC-MS/MS analysis; format: ADME, organism-based; conditions: in vivo, read-out: Vdss; method in brief: as §1
Compound,MIC90 [5] [µM],CLH [6] [mL/min/g],CLH [7] [mL/min/g],IC50 [10] [µM],IC50 [11] [µM],IC50 [12] [µM],solubility kinetic at 1 h [13] [µM],further results
Brc1ccc(Nc2ccc(CN3CCC4(CC3)OCCc3sccc34)cc2)cc1,0.2,1.5,0.9,–,–,–,–,Cmax [1]: 1020 ng/mL; Vd [2]: 12 L/kg; AUC [3]: 17900 ng·h/mL; bioavailability [4]: 84.6%; clearance [8]: 19.8 mL/min/kg; half-life [9]: 7.3 h
CN1CCCC2(CCN(Cc3ccc(Oc4ccc(OC(F)(F)F)cc4)cc3)CC2)C1,2.5,–,–,12.2,8,6.9,205,–
c1cc2c(s1)CCOC21CCN(Cc2ccc3c(c2)OCCO3)CC1,0.3,25,> 30,–,–,–,266,MIC80 [14]: 0.25 µM; Vd [15]: 7.4 L/kg; MIC90 [16]: 0.6 µM; half-life [17]: 0.7 h; F [18]: 14.6%; AUC [19]: 1780 ng·h/mL; Cmax [20]: 470 ng/mL; CC50 at 48 h [21]: 36 µM
CC(C)(C)c1ccc(CN2CCC3(CCCOC3)CC2)cc1,0.63,7.3,48,> 200,> 200,> 200,363,–
CC(C)(C)c1ccc(CN2CCC3(CC2)OCCCO3)cc1,2.5,1.4,13.5,> 200,> 200,> 200,374,–
FC(F)(F)Oc1ccc(Oc2ccc(N3CCC4(CC3)OCCc3sccc34)cc2)cc1,0.06,0.6,1.2,–,–,11,–,half-life [22]: 3.2 h; bioavailability [23]: 42.6%; AUC [24]: 8740 ng·h/mL; Vd [25]: 10.4 L/kg; ED99 [26]: 11.6 mg/kg; Activity [27]: 4.2 log10CFU; Cmax [28]: 1270 ng/mL; Activity [29]: Non-Toxic; clearance [30]: 36.3 mL/min/kg
c1ccc(Oc2ccc(CN3CCC4(CC3)OCCc3sccc34)cc2)cc1,0.05,12,28.8,–,–,–,–,clearance [31]: 67.7 mL/min/kg; bioavailability [32]: 1.5%; Cmax [33]: 50 ng/mL; half-life [34]: 3.9 h; AUC [35]: 100 ng·h/mL; Vd [36]: 19.4 L/kg
FC(F)(F)Oc1ccc(Oc2ccc(CN3CCC4(CCCCC4)CC3)cc2)cc1,0.1,0.5,2.8,21.8,28.3,25.9,< 1,–
FC(F)(F)Oc1ccc(Oc2ccc(CN3CCC4(CC3)OCCCO4)cc2)cc1,0.65,< 0.5,< 0.5,28.8,25.7,26.3,53,–
CC(C)(C)c1ccc(CN2CCC3(CCOCC3)CC2)cc1,5,0.95,2.25,> 200,> 200,> 200,≥ 399,–
